According to ChEMBL document CHEMBL3085694, “An efficient approach to novel 17-5'-(1',2',4')-oxadiazolyl androstenes via the cyclodehydration of cytotoxic O-steroidacylamidoximes, and an evaluation of their inhibitory action on 17α-hydroxylase/C₁₇,₂₀-lyase” (Eur J Med Chem, 2013):

How the values were obtained:
Type in all cases: functional
A-431 [1] = assay: Antiproliferative activity against human A431 cells at 10 uM after 72 hrs by MTT assay; conditions: A-431, 72 h
Summary of the method: (§1)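 Single-concentration screen at 10 or 30 µM. Cells were kept at 37 °C, 5% CO2, seeded 5000 cells/well and left overnight, then given compound for 72 h (from 10 mM DMSO stocks; medium DMSO at most 0.3%). Viability by MTT, formazan dissolved in DMSO, absorbance at 545 nm, reported as percent growth inhibition. Two independent experiments, 5 parallel wells; cisplatin positive control.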

A-431 [2] = assay: Antiproliferative activity against human A431 cells at 30 uM after 72 hrs by MTT assay; conditions: A-431, 72 h; summary of the method: as §1
A2780 [3] = assay: Antiproliferative activity against human A2780 cells at 30 uM after 72 hrs by MTT assay; conditions: A2780, 72 h; summary of the method: as §1
A2780 [4] = assay: Antiproliferative activity against human A2780 cells at 10 uM after 72 hrs by MTT assay; conditions: A2780, 72 h; summary of the method: as §1
MCF7 [5] = assay: Antiproliferative activity against human MCF7 cells at 30 uM after 72 hrs by MTT assay; conditions: MCF7, 72 h; summary of the method: as §1
MCF7 [6] = assay: Antiproliferative activity against human MCF7 cells at 10 uM after 72 hrs by MTT assay; conditions: MCF7, 72 h; summary of the method: as §1
HeLa [7] = assay: Antiproliferative activity against human HeLa cells at 30 uM after 72 hrs by MTT assay; summary of the method: as §1
HeLa [8] = assay: Antiproliferative activity against human HeLa cells at 10 uM after 72 hrs by MTT assay; summary of the method: as §1

Row | Compound | inhibition at 10 µM (A-431 [1]) [%] | inhibition at 30 µM (A-431 [2]) [%] | inhibition at 30 µM (A2780 [3]) [%] | inhibition at 10 µM (A2780 [4]) [%] | inhibition at 30 µM (MCF7 [5]) [%] | inhibition at 10 µM (MCF7 [6]) [%] | inhibition at 30 µM (HeLa [7]) [%] | inhibition at 10 µM (HeLa [8]) [%]
1 | COc1ccc(-c2noc([C@H]3CC[C@H]4[C@@H]5CC=C6C[C@@H](OC(C)=O)CC[C@]6(C)[C@H]5CC[C@]34C)n2)cc1 | < 20 | 25.6 | 52.8 | 28.2 | 43.2 | < 20 | 44.7 | < 20
2 | CC(=O)O[C@H]1CC[C@@]2(C)C(=CC[C@H]3[C@@H]4CC[C@H](c5nc(-c6ccc(Br)cc6)no5)[C@@]4(C)CC[C@@H]32)C1 | < 20 | < 20 | 20.4 | < 20 | < 20 | < 20 | < 20 | < 20
3 | CC(=O)O[C@H]1CC[C@@]2(C)C(=CC[C@H]3[C@@H]4CC[C@H](c5nc(C)no5)[C@@]4(C)CC[C@@H]32)C1 | < 20 | 28.1 | 53 | 34.3 | 30.6 | 20 | 52.7 | 31.6
4 | CC(=O)O[C@H]1CC[C@@]2(C)C(=CC[C@@H]3[C@@H]2CC[C@]2(C)C(c4nc(-c5ccccc5)no4)=CC[C@@H]32)C1 | < 20 | 20.3 | 25.7 | < 20 | 39 | 28.3 | 33.9 | < 20
5 | CC(=O)O[C@H]1CC[C@@]2(C)C(=CC[C@@H]3[C@@H]2CC[C@]2(C)C(c4nc(-c5ccc(C)cc5)no4)=CC[C@@H]32)C1 | < 20 | < 20 | 23.1 | < 20 | < 20 | < 20 | 20.7 | 27.7
6 | COc1ccc(-c2noc(C3=CC[C@H]4[C@@H]5CC=C6C[C@@H](OC(C)=O)CC[C@]6(C)[C@H]5CC[C@]34C)n2)cc1 | < 20 | 29.9 | 57.7 | 33.8 | 33 | < 20 | 52.9 | 35
7 | CC(=O)O[C@H]1CC[C@@]2(C)C(=CC[C@@H]3[C@@H]2CC[C@]2(C)C(c4nc(-c5ccc(Br)cc5)no4)=CC[C@@H]32)C1 | < 20 | < 20 | < 20 | < 20 | < 20 | < 20 | < 20 | < 20
8 | CC(=O)O[C@H]1CC[C@@]2(C)C(=CC[C@@H]3[C@@H]2CC[C@]2(C)C(c4nc(C)no4)=CC[C@@H]32)C1 | < 20 | < 20 | 80.4 | 32.6 | 57.5 | < 20 | 34.4 | < 20
9 | CC(=O)O[C@H]1CC[C@@]2(C)C(=CC[C@H]3[C@@H]4CC[C@H](c5nc(-c6ccccc6)no5)[C@@]4(C)CC[C@@H]32)C1 | 40.3 | 59.1 | 44.9 | < 20 | 43.2 | < 20 | 49 | < 20
10 | CC(=O)O[C@H]1CC[C@@]2(C)C(=CC[C@H]3[C@@H]4CC[C@H](c5nc(-c6ccc(C)cc6)no5)[C@@]4(C)CC[C@@H]32)C1 | < 20 | < 20 | < 20 | < 20 | < 20 | < 20 | < 20 | < 20
